The test system of one experiment is THP-1 cells. Description: MTT cytotoxicity assay, leukemia. Conditions: read-out: Leukemia (THP-1) IC50. Format: cell-based, human. The essentials: (§1)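 Human Colo-205, PC-3, THP-1 and A549 cancer cells and normal epithelial fR-2 cells were grown in RPMI-1640 or DMEM with 10% fetal calf serum, penicillin and streptomycin, at 37 °C in 5.0% CO2. After overnight attachment, cells were exposed to 0.07, 0.7, 7.0 and 70.0 μM test compound for 24 h, then to MTT (250 μg mL−1) for 3–4 h. OD was read at 570 nm. Growth (%) = test OD/untreated OD × 100. IC50 was taken from concentration–growth curves as the mean of triplicates.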
For orientation: Formazan colour is commonly taken as a measure of viable cells.

In a further experiment the test system is PC-3 cells. Description: MTT cytotoxicity assay, prostate. To be noted: read-out: Prostate (PC-3) IC50. Format: cell-based, human. The method, boiled down: as §1
The test system of a further experiment is A549 cells. The experiment is described as follows: MTT cytotoxicity assay, lung. Format: cell-based, human. To be noted: read-out: Lung (A549) IC50. The method, boiled down: as §1
A further experiment deals with fR-2 cells. Description: MTT cytotoxicity assay, normal epithelial cell line. To be noted: read-out: Normal (fR-2) IC50. Format: cell-based. The essentials:
as §1

For another experiment, the system named is Colo-205 cells. Description: MTT cytotoxicity assay, colon. Format: cell-based, human. Conditions: read-out: Colon (Colo-205) IC50. The essentials:
as §1

Experiment [1] has as its system Colo-205, PC-3, THP-1, A549 and fR-2 cells. Description: MTT cytotoxicity assay, statements on the whole cell line panel. Format: cell-based. To be noted: Homo sapiens, 24 h, read-out: IC50 values (all tested cell lines). The essentials:
as §1

The mark [2] stands for this setting: MTT, 24 h treatment, n = 3, mean ± SD.

We go through 19 compounds from paper PMC9057999 (RSC Advances, 2020).

Read-outs that look alike come from different tables or passages of the source.

With `CCOC(=O)C1=C(C)NC(=O)NC1c1ccc2c(c1)CCC(C)(C)O2` (stereo not drawn) [Compound 14a, Ethyl-1,2,3,4-tetrahydro-6-methyl-4-(2,2-dimethylchroman-6-yl)-2-oxo-pyrimidine-5-carboxylate], the IC50 (in general, the concentration that inhibits the measured activity by half) in the experiment on THP-1 cells (Homo sapiens, THP-1, 24 h) is more than 70 µM; in the experiment on PC-3 cells (Homo sapiens, PC-3, 24 h), more than 70 µM; with A549 cells (Homo sapiens, A549, 24 h), more than 70 µM; in the experiment on fR-2 cells (FR2, 24 h), more than 70 µM; in the experiment on Colo-205 cells (Homo sapiens, COLO 205, 24 h), more than 70 µM.
In the case of `CCOC(=O)C1=C(C)NC(=O)NC1C1=C(Cl)c2ccccc2CC1` (stereo not drawn) [Compound 12a, Ethyl-4-(1-chloro-3,4-dihydronaphthalen-2-yl)-6-methyl-2-oxo-1,2,3,4-tetrahydropyrimidine-5-carboxylate], the IC50 in the experiment with THP-1 cells (Homo sapiens, THP-1, 24 h) was more than 70 µM; in experiment [1], more than 70 µM; in the experiment on PC-3 cells (Homo sapiens, PC-3, 24 h), more than 70 µM; in the experiment on A549 cells (Homo sapiens, A549, 24 h), more than 70 µM; in the experiment on fR-2 cells (FR2, 24 h) it was more than 70 µM; with Colo-205 cells (Homo sapiens, COLO 205, 24 h), more than 70 µM.
`CCCCCCC1NC(=O)NC(C)=C1C(=O)OCC` (stereo not drawn) [Compound 9a, Ethyl-4-hexyl-1,2,3,4-tetrahydro-6-methyl-2-oxo-pyrimidine-5-carboxylate]: the IC50 was more than 70 µM with THP-1 cells (Homo sapiens, THP-1, 24 h); more than 70 µM in experiment [1]; more than 70 µM with PC-3 cells (Homo sapiens, PC-3, 24 h); more than 70 µM in the experiment with A549 cells (Homo sapiens, A549, 24 h); more than 70 µM with fR-2 cells (FR2, 24 h); more than 70 µM in the experiment on Colo-205 cells (Homo sapiens, COLO 205, 24 h).
Turning to `CC(=O)O[C@H]1C(=O)[C@@]2(C)[C@H]([C@H](OC(=O)c3ccccc3)[C@]3(O)C[C@H](OC(=O)[C@H](O)[C@@H](NC(=O)c4ccccc4)c4ccccc4)C(C)=C1C3(C)C)[C@]1(OC(C)=O)CO[C@@H]1C[C@@H]2O` [Paclitaxel, reference compound], the IC50 in the experiment with PC-3 cells (Homo sapiens, PC-3, 24 h) was found to be 0.048 ± 0.008 µM; with A549 cells (Homo sapiens, A549, 24 h), 5.1 ± 0.4 µM.
For `CCOC(=O)C1=C(C)NC(=O)NC1C=Cc1cccc(OC)c1OC` (stereo not drawn) [Compound 17a, Ethyl 4-(2,3-dimethoxystyryl)-1,2,3,4-tetrahydro-6-methyl-2-oxopyrimidine-5-carboxylate], the IC50 with THP-1 cells (Homo sapiens, THP-1, 24 h) was more than 70 µM; in the experiment with PC-3 cells (Homo sapiens, PC-3, 24 h), 47.9 ± 2.1 µM; with A549 cells (Homo sapiens, A549, 24 h), 26.4 ± 1.1 µM; in the experiment with fR-2 cells (FR2, 24 h) it was more than 70 µM; in the experiment on Colo-205 cells (Homo sapiens, COLO 205, 24 h), 38.2 ± 1.4 µM.
Take `CCCCCC1NC(=O)NC(C)=C1C(=O)OCC` (stereo not drawn) [Compound 8a]: the IC50 with THP-1 cells (setting [2]) turned out to be 43.8 ± 1.4 µM; in the experiment on PC-3 cells (setting [2]), 22.2 ± 1.6 µM; with A549 cells (setting [2]), 63.4 ± 1.1 µM; with fR-2 cells (setting [2]) it was 67.2 ± 1.5 µM; in the experiment with Colo-205 cells (setting [2]), 18.6 ± 1 µM.
Take `CCOC(=O)C1=C(C)NC(=O)NC1C=Cc1ccc(OC)cc1OC` (stereo not drawn) [Compound 19a, Ethyl-4-(2,4-dimethoxystyryl)-1,2,3,4-tetrahydro-6-methyl-2-oxopyrimidine-5-carboxylate]: the IC50 in the experiment with THP-1 cells (Homo sapiens, THP-1, 24 h) was more than 70 µM; in the experiment with PC-3 cells (Homo sapiens, PC-3, 24 h), more than 70 µM; in the experiment on A549 cells (Homo sapiens, A549, 24 h), 47.8 ± 2.4 µM; with fR-2 cells (FR2, 24 h), more than 70 µM; in the experiment on Colo-205 cells (Homo sapiens, COLO 205, 24 h), 33.7 ± 1.8 µM.
With `CCOC(=O)C1=C(C)NC(=O)NC1C=Cc1cc(OC)c(OC)c(OC)c1` (stereo not drawn) [Compound 18a, Ethyl 4-(3,4,5-trimethoxystyryl)-1,2,3,4-tetrahydro-6-methyl-2-oxopyrimidine-5-carboxylate], the IC50 is more than 70 µM in the experiment on THP-1 cells (Homo sapiens, THP-1, 24 h); more than 70 µM in experiment [1]; more than 70 µM in the experiment with PC-3 cells (Homo sapiens, PC-3, 24 h); more than 70 µM in the experiment with A549 cells (Homo sapiens, A549, 24 h); more than 70 µM with fR-2 cells (FR2, 24 h); more than 70 µM in the experiment with Colo-205 cells (Homo sapiens, COLO 205, 24 h).
As to `CCOC(=O)C1=C(C)NC(=O)NC1/C(CC(=O)OC)=C(\Cl)c1ccc(OC)c(OC)c1` (stereo not drawn) [Compound 13a, Ethyl-4-((Z)-3-(methoxycarbonyl)-1-chloro-1-(3,4-dimethoxyphenyl)prop-1-en-2-yl)-1,2,3,4-tetrahydro-6-methyl-2-oxopyrimidine-5-carboxylate], the IC50 with THP-1 cells (Homo sapiens, THP-1, 24 h) was found to be 23.2 ± 1.4 µM; in the experiment on PC-3 cells (Homo sapiens, PC-3, 24 h) it was 35.4 ± 2.2 µM; in the experiment on A549 cells (Homo sapiens, A549, 24 h), 30.3 ± 2.9 µM; in the experiment with fR-2 cells (FR2, 24 h), 67.6 ± 2.5 µM; in the experiment on Colo-205 cells (Homo sapiens, COLO 205, 24 h), 59.4 ± 1.6 µM.
As to `CCCC1NC(=O)NC(C)=C1C(=O)OCC` (stereo not drawn) [Compound 6a, Ethyl 1,2,3,4-tetrahydro-6-methyl-2-oxo-4-propylpyrimidine-5-carboxylate], the IC50 with THP-1 cells (Homo sapiens, THP-1, 24 h) is more than 70 µM; in experiment [1], more than 70 µM; in the experiment on PC-3 cells (Homo sapiens, PC-3, 24 h) it was more than 70 µM; with A549 cells (Homo sapiens, A549, 24 h), more than 70 µM; with fR-2 cells (FR2, 24 h) it was more than 70 µM; with Colo-205 cells (Homo sapiens, COLO 205, 24 h) it was more than 70 µM.
On to `COc1cccc2c1C(=O)c1c(O)c3c(c(O)c1C2=O)C[C@@](O)(C(=O)CO)C[C@@H]3O[C@H]1C[C@H](N)[C@H](O)[C@H](C)O1` [Doxorubicin, reference compound], for which the IC50 in the experiment with THP-1 cells (Homo sapiens, THP-1, 24 h) was found to be 0.018 ± 0.004 µM.
Regarding `CCOC(=O)C1=C(C)NC(=O)NC1/C=C\c1ccc2c(c1)CCC(C)(C)O2` (stereo not drawn) [Compound 15a, Ethyl-1,2,3,4-tetrahydro-6-methyl-4-((Z)-2-(2,2-dimethylchroman-6-yl)vinyl)-2-oxo-pyrimidine-5-carboxylate], the IC50 with THP-1 cells (Homo sapiens, THP-1, 24 h) was more than 70 µM; with PC-3 cells (Homo sapiens, PC-3, 24 h), more than 70 µM; with A549 cells (Homo sapiens, A549, 24 h), more than 70 µM; in the experiment on fR-2 cells (FR2, 24 h) it was more than 70 µM; in the experiment with Colo-205 cells (Homo sapiens, COLO 205, 24 h), 27.3 ± 1.8 µM.
With `CCOC(=O)C1=C(C)NC(=O)NC1C=Cc1cccc(O)c1` (stereo not drawn) [Compound 10a, Ethyl-4-(3-hydroxystyryl)-1,2,3,4-tetrahydro-6-methyl-2-oxopyrimidine-5-carboxylate], the IC50 was 42.1 ± 1.7 µM with THP-1 cells (Homo sapiens, THP-1, 24 h); 29.4 ± 1.2 µM with PC-3 cells (Homo sapiens, PC-3, 24 h); more than 70 µM with A549 cells (Homo sapiens, A549, 24 h); more than 70 µM with fR-2 cells (FR2, 24 h); more than 70 µM with Colo-205 cells (Homo sapiens, COLO 205, 24 h).
In the case of `CCCCC1NC(=O)NC(C)=C1C(=O)OCC` (stereo not drawn) [Compound 7a, Ethyl 4-butyl-1,2,3,4-tetrahydro-6-methyl-2-oxopyrimidine-5-carboxylate], the IC50 was more than 70 µM in the experiment on THP-1 cells (Homo sapiens, THP-1, 24 h); more than 70 µM in experiment [1]; more than 70 µM with PC-3 cells (Homo sapiens, PC-3, 24 h); more than 70 µM with A549 cells (Homo sapiens, A549, 24 h); more than 70 µM in the experiment on fR-2 cells (FR2, 24 h); more than 70 µM in the experiment on Colo-205 cells (Homo sapiens, COLO 205, 24 h).
For `CCOC(=O)C1=C(C)NC(=O)NC1c1ccc2c(c1)OCO2` (stereo not drawn) [Compound 21a, Ethyl-4-(benzo[d][1,3]dioxol-6-yl)-1,2,3,4-tetrahydro-6-methyl-2-oxopyrimidine-5-carboxylate], the IC50 in the experiment with THP-1 cells (Homo sapiens, THP-1, 24 h) is more than 70 µM; in the experiment with PC-3 cells (Homo sapiens, PC-3, 24 h) it was more than 70 µM; in the experiment on A549 cells (Homo sapiens, A549, 24 h), more than 70 µM; in the experiment on fR-2 cells (FR2, 24 h), more than 70 µM; with Colo-205 cells (Homo sapiens, COLO 205, 24 h), 48.1 ± 2.1 µM.
With `CCOC(=O)C1=C(C)NC(=O)NC1C1=Cc2ccccc2CC1` (stereo not drawn) [Compound 11a, Ethyl-4-(3,4-dihydronaphthalen-2-yl)-6-methyl-2-oxo-1,2,3,4-tetrahydropyrimidine-5-carboxylate], the IC50 is more than 70 µM in the experiment with THP-1 cells (Homo sapiens, THP-1, 24 h); 29.3 ± 1.3 µM in the experiment on PC-3 cells (Homo sapiens, PC-3, 24 h); more than 70 µM in the experiment on A549 cells (Homo sapiens, A549, 24 h); more than 70 µM in the experiment with fR-2 cells (FR2, 24 h); more than 70 µM in the experiment on Colo-205 cells (Homo sapiens, COLO 205, 24 h).
With `CCOC(=O)C1=C(C)NC(=O)NC1C(C)=CCc1cc2oc(=O)ccc2cc1OC` (stereo not drawn) [Compound 5a, Ethyl 4-(4-(6-methoxy-2-oxo-2H-chromen-7-yl)but-2-en-2-yl)-6-methyl-2-oxo-1,2,3,4-tetrahydropyrimidine-5-carboxylate], the IC50 was found to be 65.8 ± 1.4 µM with THP-1 cells (Homo sapiens, THP-1, 24 h); 40.8 ± 1.7 µM with PC-3 cells (Homo sapiens, PC-3, 24 h); 67.8 ± 1.7 µM in the experiment on A549 cells (Homo sapiens, A549, 24 h); 68.8 ± 1.1 µM in the experiment with fR-2 cells (FR2, 24 h); 37.6 ± 1.1 µM in the experiment on Colo-205 cells (Homo sapiens, COLO 205, 24 h).
`CCOC(=O)C1=C(C)NC(=O)NC1/C=C/c1ccc2c(c1)OCO2` (stereo not drawn) [Compound 20a, Ethyl-4-((E)-2-(benzo[d][1,3]dioxol-6-yl)vinyl)-1,2,3,4-tetrahydro-6-methyl-2-oxo pyrimidine-5-carboxylate]: the IC50 in the experiment on THP-1 cells (setting [2]) was more than 70 µM; in the experiment with PC-3 cells (setting [2]), more than 70 µM; in the experiment with A549 cells (setting [2]) it was more than 70 µM; in the experiment on fR-2 cells (setting [2]), 68.7 ± 1.1 µM; in the experiment with Colo-205 cells (setting [2]) it was 23.4 ± 1.4 µM.
Consider `O=c1[nH]cc(F)c(=O)[nH]1` [5-Fluorouracil, reference compound], for which the IC50 in the experiment on fR-2 cells (FR2, 24 h) came out at 335 ± 3.8 µM; with Colo-205 cells (Homo sapiens, COLO 205, 24 h), 33.9 ± 1.9 µM.
